Results from ChEMBL document CHEMBL4321877, “Development of Novel N-hydroxypyridone Derivatives as Potential Anti-Ischemic Stroke Agents” (J Med Chem, 2020).
Values after ≈ are worked out from the molar mass of the structure shown. Active and inactive are the calls of the source. The calls are words filed in the database; no cut-off is given here.

Key:
SH-SY5Y [1] = assay: Neuroprotective activity against oxygen-glucose deprivation-induced toxicity in human SH-SY5Y cells assessed as cell viability at 10 uM preincubated for 2 hrs followed by OGD-challenge and measured after 24 hrs by MTT assay (reference value: 54.92 +/- 2.12%); assay type: functional; conditions: read-out: Activity
SH-SY5Y [2] = assay: Neuroprotective activity against oxygen-glucose deprivation-induced toxicity in human SH-SY5Y cells assessed as cell viability at 1 uM preincubated for 2 hrs followed by OGD-challenge and measured after 24 hrs by MTT assay (reference value: 54.92 +/- 2.12%); assay type: functional; conditions: read-out: Activity
[3] = Permeability of the compound incubated for 10 hrs by PAMPA; assay type: ADME; conditions: read-out: permeability
[4] = Antioxidant activity assessed as trolox equivalent of AAPH radical scavenging activity measured every min for 180 mins by ORAC-FL assay; assay type: functional
SH-SY5Y [5] = assay: Cytotoxicity against human SH-SY5Y cells assessed as reduction in cell viability at 10 uM measured after 24 hrs by MTT assay; assay type: cell-based
Outline: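 SH-SY5Y cells (1:1 MEM/F12, 10% FBS) seeded 3 × 10^4 cells/well, grown 24 h, then exposed without insult for 24 h to 1.56–100 µM or to 1 and 10 µM (DMSO stock diluted in medium). MTT read at 490 nm; viability as % of untreated control.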

SH-SY5Y [6] = assay: Neuroprotective activity against oxygen-glucose deprivation-induced toxicity in human SH-SY5Y cells assessed as cell viability at 1 uM preincubated for 2 hrs followed by OGD-challenge and measured after 24 hrs by MTT assay (reference value: 54.23 +/- 4.48%); assay type: functional; conditions: read-out: Activity
SH-SY5Y [7] = assay: Neuroprotective activity against oxygen-glucose deprivation-induced toxicity in human SH-SY5Y cells assessed as cell viability at 4 uM added immediately before OGD-challenge and measured after 24 hrs by MTT assay (reference value: 54.23 +/- 4.48%)
SH-SY5Y [8] = assay: Neuroprotective activity against oxygen-glucose deprivation-induced toxicity in human SH-SY5Y cells assessed as increase in cell viability preincubated for 2 hrs followed by OGD-challenge and measured after 24 hrs by MTT assay; assay type: functional, cell-based
[9] = Metal chelating activity of the compound assessed as formation of ferric-compound complex at 60 uM after 15 mins using FeCl3 solution by UV-vis spectrophotometric method
SH-SY5Y [10] = assay: Neuroprotective activity against oxygen-glucose deprivation-induced toxicity in human SH-SY5Y cells assessed as cell viability at 4 uM preincubated for 2 hrs followed by OGD-challenge and measured after 24 hrs by MTT assay (reference value: 54.92 +/- 2.12%); assay type: functional; conditions: read-out: Activity
[11] = Metal chelating activity of the compound assessed as formation of ferric-compound complex at 60 uM after 15 mins using FeSO4 solution by UV-vis spectrophotometric method
[12] = Metal chelating activity of the compound assessed as formation of ferrous-compound complex at 60 uM after 15 mins using ammonium iron(II) sulfate solution by UV-vis spectrophotometric method
[13] = Metal chelating activity of the compound assessed as formation of ferric-compound complex at 60 uM after 15 mins using ammonium iron citrate solution by UV-vis spectrophotometric method
SH-SY5Y [14] = assay: Neuroprotective activity against oxygen-glucose deprivation-induced toxicity in human SH-SY5Y cells assessed as cell viability at 2 uM preincubated for 2 hrs followed by OGD-challenge and measured after 24 hrs by MTT assay (reference value: 54.92 +/- 2.12%); assay type: functional; conditions: read-out: Activity
[15] = Metal chelating activity of the compound assessed as formation of ferric-compound complex by measuring change in color at 60 uM after 15 mins using ammonium iron citrate solution by UV-vis spectrophotometric method
[16] = Solubility of the compound in […] incubated for 24 hrs by HPLC analysis; assay type: physicochemical
[17] = Metal chelating activity of the compound assessed as formation of ferric-compound complex at 60 uM after 15 mins using ammonium iron citrate solution by UV-vis spectrophotometric method
[18] = Metal chelating activity of the compound assessed as formation of ferric-compound complex by measuring change in color at 60 uM after 15 mins using FeSO4 solution by UV-vis spectrophotometric method
Rattus norvegicus = assay: Neuroprotective activity in Sprague-Dawley rat model of middle cerebral artery occlusion-induced ischemia-reperfusion injury assessed as reduction in disease severity score at 3 mg/kg, iv measured 24 hrs post-reperfusion; assay type: functional, organism-based
Outline: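 Male Sprague-Dawley rats anesthetized with chloral hydrate (400 mg/kg i.p.); left MCA occluded by intraluminal nylon suture for 2 h, then withdrawn. Compound in 0.9% saline given by tail vein immediately after reperfusion; body temperature held at 37.0 ± 0.5 °C. mNSS scored 24 h later; n = 15–18, mean ± SEM.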

HT-22 = assay: Neuroprotective activity against glutamate-induced cell death in mouse HT22 cells assessed as increase in cell viability up to 4 uM preincubated for 2 hrs followed by glutamate-challenge and measured after 24 hrs by MTT assay; assay type: functional, cell-based
Outline: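 HT22 mouse hippocampal cells (DMEM, 10% FBS) seeded 5×10^4 cells/ml and grown 12 h. Compound added for 2 h, then 10 mM L-glutamic acid hydrochloride for 24 h. Viability by MTT at 490 nm as % of control; mean ± SD, n = 3.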

SH-SY5Y [19] = assay: Neuroprotective activity against oxygen-glucose deprivation-induced toxicity in human SH-SY5Y cells assessed as cell viability at 10 uM preincubated for 2 hrs followed by OGD-challenge and measured after 24 hrs by MTT assay (reference value: 49.91%); assay type: functional; conditions: read-out: Activity
SH-SY5Y [20] = assay: Neuroprotective activity against oxygen-glucose deprivation-induced toxicity in human SH-SY5Y cells assessed as cell viability at 1 uM preincubated for 2 hrs followed by OGD-challenge and measured after 24 hrs by MTT assay (reference value: 49.91%); assay type: functional; conditions: read-out: Activity

Structure (SMILES) | viability at 10 µM (SH-SY5Y [1]) | viability at 1 µM (SH-SY5Y [2]) | further results
CCCCCc1cc(C)cc(=O)n1O | 62% | 63.5% | –
Cc1cc(C2CCCCC2)n(O)c(=O)c1CNC1CCCC1 | 61.9% | 67% | Papp at 10 h [3]: 3.89 ×10⁻⁶ cm/s; Activity [4]: inactive; Activity (SH-SY5Y [5]): Toxic
CCCNCc1c(C)cc(C2CCCCC2)n(O)c1=O | 68% | 61% | –
COC(=O)COn1c(C2CCCCC2)cc(C)cc1=O | 56.4% | 49.9% | –
Cc1cc(CC(C)C)n(O)c(=O)c1 | 73.3% | 47.7% | –
CCCCCCCNCc1c(C)cc(C2CCCCC2)n(O)c1=O | – | – | viability at 1 µM (SH-SY5Y [6]): 60%; viability at 4 µM (SH-SY5Y [7]): 87.2%
CCCCCCCc1cc(C)cc(=O)n1O | 58.5% | 71.7% | Activity (SH-SY5Y [8]): inactive
Cc1cc([C@H]2C[C@H]3CC[C@@H]2C3)n(O)c(=O)c1 | 64.5% | 70.6% | Activity [9]: Active; viability at 4 µM (SH-SY5Y [10]): > 80%; Papp at 10 h [3]: 7.5 ×10⁻⁶ cm/s; Activity [11]: Active; Activity [12]: Active; Activity [13]: Active; viability at 2 µM (SH-SY5Y [14]): > 80%; Activity (umolequiv/umol) [4]: 1.13; Activity [15]: Active; solubility at 24 h [16]: 1220 µg/mL (≈ 5.56 mM); Activity (SH-SY5Y [5]): Toxic; Activity [17]: Active; Activity [18]: Active
Cc1cc(C)n(O)c(=O)c1 [METIPIROX] | 18.3% | 55.8% | –
O=c1cccc(C2CCCCC2)n1O | 76.6% | 51.8% | –
Cc1cc(C2CCCCC2)n(O)c(=O)c1CNC(C)C | 65.2% | 61% | –
Cc1cc(C2CCCCC2)n(O)c(=O)c1Br | 59.9% | 62.9% | –
Cc1cc(C2CCCCC2)n(O)c(=O)c1I | 55.1% | 76.3% | Papp at 10 h [3]: 7.65 ×10⁻⁶ cm/s; viability at 2 µM (SH-SY5Y [14]): > 80%; Activity (umolequiv/umol) [4]: 0.2
Cc1cc(C2CC2)n(O)c(=O)c1 | 62.8% | 58.8% | –
Cc1cc(=O)n(O)c(C2CCCCC2)c1Br | 63.2% | 81% | Papp at 10 h [3]: 3.97 ×10⁻⁶ cm/s; Activity [4]: inactive
Cc1cc(C2CCCCCC2)n(O)c(=O)c1 | 38.4% | 71% | Papp at 10 h [3]: 4.42 ×10⁻⁶ cm/s; viability at 2 µM (SH-SY5Y [14]): > 80%; Activity [4]: inactive; Activity (SH-SY5Y [5]): Toxic

Structure (SMILES) | viability at 10 µM (SH-SY5Y [1]) | viability at 1 µM (SH-SY5Y [2]) | further results
Cc1cc(C2CCCCC2)n(OCC(=O)O)c(=O)c1 | 55.9% | 56% | –
Cc1cc(C2CCCC2)n(O)c(=O)c1 | 70.7% | 52.4% | –
Cc1cc(C2CCCCC2)n(O)c(=O)c1 [CICLOPIROX] | 69.8% | 70.1% | Papp at 10 h [3]: 8.17 ×10⁻⁶ cm/s; solubility at 24 h [16]: 1430 µg/mL (≈ 6.9 mM); Activity (SH-SY5Y [5]): Toxic
Cc1cc(C2CCCCC2)n(O)c(=O)c1 | – | – | Activity [9]: Active; Activity [11]: Active; Activity [12]: Active; Activity [13]: Active; Activity (Rattus norvegicus): Active; Activity (umolequiv/umol) [4]: 0.52; Activity (HT-22): Active; Activity [15]: Active; Activity [17]: Active; Activity [18]: Active
Cc1cc(C2CCCCC2)n(O)c(=O)c1C=O | 56.5% | 54.8% | –
O=c1c2ccccc2cc(C2CCCCC2)n1O | 61.6% | 78.5% | Papp at 10 h [3]: 4.43 ×10⁻⁶ cm/s; Activity [4]: inactive
Cc1cc(C2CCCCC2)n(O)c(=O)c1CNc1ccccc1 | 75.5% | 56.8% | –
CNCc1c(C)cc(C2CCCCC2)n(O)c1=O | 67.5% | 60.9% | –
C#CCNCc1c(C)cc(C2CCCCC2)n(O)c1=O | 61.6% | 63.6% | –
CCCCCCCCCc1cc(C)cc(=O)n1O | 42.5% | 53% | –
CCOn1c(C2CCCCC2)cc(C)cc1=O | – | – | Activity [11]: inactive; viability at 10 µM (SH-SY5Y [19]): 43.9%; viability at 1 µM (SH-SY5Y [20]): 46.3%; Activity [17]: inactive
CCc1cc(C2CCCCC2)n(O)c(=O)c1 | 67.3% | 69.8% | Papp at 10 h [3]: 4.53 ×10⁻⁶ cm/s; Activity [4]: inactive
Cc1cc(Cc2ccccc2)n(O)c(=O)c1 | 76.8% | 46.5% | –
Cc1cc(C2CCC2)n(O)c(=O)c1 | 71.2% | 46% | –
Cc1cc(C2CCCCC2)n(O)c(=O)c1Cl | 57.1% | 63.4% | –
CCCc1cc(C)cc(=O)n1O | 64% | 47% | –
